Assay outcomes (PubChem BioAssay)
MrgX1 PAM – positive allosteric modulators of MrgX1, primary screen, HEK293 cells, Fluo-4 calcium flux. B-score at 10 µM. FDSS; stronger effect = higher value. hit rate 0.63% among 310,000;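 active = plate-corrected calcium response at least 3 library SD above typical, normal starting fluorescence, not activating the receptor alone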;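 note: compound read alongside a low EC10 to EC30 dose of BAM8-22 agonist; peak minus trough fluorescence over baseline measured at the second addition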
Target sequence (Q96LB2 whole entry, looked up): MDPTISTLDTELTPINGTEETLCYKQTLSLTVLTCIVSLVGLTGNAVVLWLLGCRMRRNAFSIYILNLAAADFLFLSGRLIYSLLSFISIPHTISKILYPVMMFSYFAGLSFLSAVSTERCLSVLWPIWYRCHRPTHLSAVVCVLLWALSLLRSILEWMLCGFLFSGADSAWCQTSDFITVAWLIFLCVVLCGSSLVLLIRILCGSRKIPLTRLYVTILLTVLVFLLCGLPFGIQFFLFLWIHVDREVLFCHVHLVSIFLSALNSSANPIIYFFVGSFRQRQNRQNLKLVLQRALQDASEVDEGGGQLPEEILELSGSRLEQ
RGS4 pot – RGS4 potentiators or activators, primary screen, cell-based, HEK293 M3R inducible RGS4, calcium flux; B-score at 10 µM; AID 463111, 2010; hit rate 0.92% among 310,000; carbachol calcium flux Fluo4; stronger effect = lower value;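 active = B-score of the integrated calcium signal more than 4 SD below the library mean, with starting fluorescence not abnormally high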;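 note: negative B-score means reduced calcium response which marks RGS4 activation or potentiation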
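System – HEK293 FlpIn-TREx cells, stable M3R, doxycycline-inducible RGS4 · Reagent – ECmax carbachol challenge · Times – compound preincubation 20 min at room temperature before agonist · Technique – Fluo4 fluorescence kinetic imaging of calcium · Measure – B score of integrated Fluo4 ratio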
RGS4 inh – RGS4 inhibitors, primary screen, cell-based, HEK293 M3R inducible RGS4, calcium flux; Regulator of G-protein signaling 4 (Homo sapiens), P49798; Fluo-4 calcium flux; stronger effect = higher value; triggered by carbachol at its EC20; B-score at 10 µM; hit rate 0.45% among 310,000; AID 463165, 2010;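 active = B-score, a plate-corrected calcium signal, over three deviations above library mean, with baseline fluorescence within five deviations of library mean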;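 note: RGS4 expression induced by doxycycline in cells with stable M3 receptor; B-score is computed from the integrated fluorescence ratio over baseline after carbachol; higher B-score means a larger calcium signal and so more RGS4 inhibition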
Target sequence (P49798 whole entry, looked up): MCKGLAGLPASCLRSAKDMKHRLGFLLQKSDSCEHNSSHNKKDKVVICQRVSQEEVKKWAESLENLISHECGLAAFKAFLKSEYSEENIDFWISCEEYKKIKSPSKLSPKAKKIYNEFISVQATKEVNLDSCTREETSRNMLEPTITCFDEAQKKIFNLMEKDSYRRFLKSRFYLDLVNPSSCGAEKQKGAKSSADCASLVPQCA
MrgX1 antagonist – antagonists of human MrgX1 receptor, primary screen, HEK293 cells, Fluo-4 calcium flux | Mas-related G-protein coupled receptor member X1 (Homo sapiens), Q96LB2 | BAM8-22 antagonism; stronger effect = lower value | B-score at 10 µM | hit rate 1.3% among 310,000 | AID 588676, 2011;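 active = calcium-response B-score plate-corrected more than 3 library SD below zero, starting fluorescence within 5 deviations, no agonist response on first addition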;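 note: peak minus trough fluorescence over baseline after final BAM8-22 challenge near maximal dose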
MrgX1 agonist – agonists of human MrgX1 receptor, primary screen, HEK293 cells, Fluo-4 calcium flux; Mas-related G-protein coupled receptor member X1 (Homo sapiens), Q96LB2; Fluo-4 calcium fluorescence, agonist mode; stronger effect = higher value; B-score at 10 µM; hit rate 0.44% among 310,000; AID 588627, 2011;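 active = calcium response B-score plate-corrected fluorescence ratio at least 3 library SD, with starting fluorescence B-score inside 5 SD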
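Assay system: MrgX1-expressing HEK293 cells / Amount: fifteen thousand cells per well / Doses: test compound in the initial addition of three / Timing: cells plated overnight, dye loaded 0.5 h 37 °C, 0.5 h room temperature / Technique: kinetic calcium dye fluorescence, Fluo-4 NW / Control set: positive and negative controls per plate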
MrgX1 antag conf – MrgX1 receptor antagonists, duplicate retest, confirmation, HEK293 cells, Fluo-4 calcium flux; shares compounds with MrgX1 antagonist; BAM8-22 calcium flux; stronger effect = lower value; remaining BAM8-22 calcium response % of control (stronger effect = lower value), % at 10 µM; hit rate 19% among 2,300;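 active = remaining agonist calcium response no higher than 100% minus 3 SD of agonist-only control wells, with starting fluorescence near control levels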;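 note: agonist BAM8-22 given at a near maximal EC90 to ECmax level; peak minus minimum fluorescence divided by baseline after agonist addition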
HEK293 Ca flux – nonspecific calcium signal in parental HEK293, confirmation, counter-screen for MrgX1 antagonist project, parental HEK293 cells, Fluo-4 calcium flux; hit rate 2% among 4,000; fluorescence ratio F(max-min)/F0 at 10 µM; Fluo-4 calcium fluorescence, FDSS; shares compounds with MrgX1 antagonist;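 active = duplicate-averaged calcium fluorescence ratio at least three times the standard deviation of buffer wells, a nonspecific response in parental cells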
HEK293 Ca counter – calcium response in parental HEK293 cells, primary screen, counter-screen for MrgX1 allosteric activator project, cell-based, Fluo-4 calcium flux, duplicate; shares compounds with MrgX1 antagonist; Fluo-4 fluorescence ratio; stronger effect = higher value; fluorescence ratio F(max-min)/F0 at 10 µM; hit rate 0.4% among 4,000;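 active = calcium fluorescence ratio, averaged over duplicates, at least 3 SD of the buffer-well ratio, meaning a nonspecific response in receptor-free cells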;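 note: untransfected parental HEK293 lacking MrgX1 used as counterscreen for MrgX1 allosteric activators; fluorescence change taken during the second addition on a kinetic imager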
HEK293 Ca cntr2 – calcium response in parental HEK293 cells, primary screen, counter-screen for MrgX1 agonist project, cell-based, Fluo-4 calcium flux, duplicate, agonist mode; fluorescence ratio F(max-min)/F0 at 10 µM; hit rate 8.7% among 4,000; shares compounds with MrgX1 antagonist; Fluo-4 calcium fluorescence (FDSS); stronger effect = higher value;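 active = calcium fluorescence ratio at least three times the spread of buffer wells, meaning a non-specific response in parental cells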
An asterisk follows results filed as active; i = inactive; nt = no result given. In the library only some 3.5% were active in any assay of this set; here they are far more common.

SMILES | MrgX1 PAM | RGS4 pot | RGS4 inh | MrgX1 antagonist | MrgX1 agonist | MrgX1 antag conf | HEK293 Ca flux | HEK293 Ca counter | HEK293 Ca cntr2
CC1(C)CC(=O)c2c(O)cc(O)cc2O1 | i | i | i | i | i | nt | nt | nt | nt
O=C(CCN1CCc2ccccc21)c1ccc2c(c1)OCCO2 | i | i | i | i | i | nt | nt | nt | nt
CC(CC(=O)Nc1nc2ccccc2[nH]1)n1ccnc1 (centres undefined) | i | i | i | i | i | nt | nt | nt | nt
Fc1ccc(C(c2nnnn2Cc2cccs2)N2CCN(C3CCCC3)CC2)cc1 (centres undefined) | i | i | i | -7.06* | i | i | i | i | i
O=c1cc(-c2ccccc2)cc(-c2ccccc2)n1O | i | i | i | i | i | nt | nt | nt | nt
COc1ccc(C(=O)N(c2ccc(OC)cc2)S(=O)(=O)c2cccs2)cc1 | i | i | i | -4.93* | i | i | i | i | i
O=C(Cc1ccc2c(c1)OCCO2)c1c(O)cc(O)cc1O | i | i | i | -5.25* | i | 71.1%* | i | i | i
CC(=O)c1cccc(OCc2cc(C(=O)N3CCSCC3)no2)c1 | i | i | i | -9.04* | i | i | i | i | i
Cc1c(S(=O)(=O)NC2CCCCC2)c(=O)n(C)c(=O)n1C | i | i | i | i | i | nt | nt | nt | nt
COc1ccc(NC(=O)Cc2coc3ccc4ccccc4c23)cc1S(=O)(=O)N1CCOCC1 | i | i | i | -6.72* | i | i | i | i | i
Cn1c(=O)c2c(nc(CN3CCOCC3)n2CCc2ccccc2)n(C)c1=O | i | i | i | -4.88* | i | i | i | i | i
C=CCSc1nc(Oc2ccccc2)c2sccc2n1 | i | i | i | i | i | nt | nt | nt | nt
CCCCOCCCNc1ncnc2c1[nH]c1ccccc12 | i | i | i | -13.9* | i | 26.2%* | i | i | i
c1ccc(CN2CCN(C3=Nc4cccc5cccc3c45)CC2)cc1 | nt | i | i | nt | nt | nt | nt | nt | nt
CCOC(=O)C1=C(C)N(C)C(C)=C(C(=O)OCC)C1c1ccccn1 | i | i | i | -7.15* | i | i | i | i | i
CCOC(=O)C(=O)NCC(c1cccs1)S(=O)(=O)c1ccc(F)cc1 (centres undefined) | i | i | i | i | i | nt | nt | nt | nt
CCN(CC)S(=O)(=O)c1ccc(OC)c(NC(=O)c2ccc3c(c2)OCO3)c1 | i | i | i | -7.6* | i | i | i | i | i
Cc1ccc(S(=O)(=O)N(C)c2ccc(C(=O)N3CCN(Cc4ccc5c(c4)OCO5)CC3)cc2)cc1 | i | i | i | -5.24* | i | i | i | i | i
CCn1ccnc1CN1CCc2c([nH]c3ccccc23)C1C(C)(C)C (centres undefined) | i | i | i | i | i | nt | nt | nt | nt
CCCNC(=O)c1cccc(NC(=O)C(C)C)c1 | i | i | i | -7.27* | i | i | i | i | 47.8*
CC(C)(C)c1cccc(Oc2nn[nH]n2)c1 | i | i | i | -6.86* | i | i | i | i | i
CCCCOC(=O)Cn1c(=O)n(CC(=O)OCCCC)c2ccccc21 | i | i | i | i | i | nt | nt | nt | nt
COc1ccccc1NC(=O)Cc1ccsc1 | i | i | i | i | i | nt | nt | nt | nt
CCOc1cc(-c2c(C#N)c(N)nc3c2CCCC3C)ccc1O (centres undefined) | i | i | i | -4.74* | i | i | i | i | i
COc1ccc(-c2noc(CSc3nc(N)c(-c4ccccc4)c(=O)[nH]3)n2)cc1 | i | i | i | -7.15* | i | 75.2%* | i | i | i
SMILES | MrgX1 PAM | RGS4 pot | RGS4 inh | MrgX1 antagonist | MrgX1 agonist | MrgX1 antag conf | HEK293 Ca flux | HEK293 Ca counter | HEK293 Ca cntr2
O=c1[nH]c2ccc(S(=O)(=O)Nc3ccccc3O)cc2[nH]1 | i | i | i | i | i | nt | nt | nt | nt
CC(=O)N1c2ccc(S(=O)(=O)N3CCCCC3)cc2CC1C(=O)Nc1cccc(C)c1 (centres undefined) | i | i | i | i | i | nt | nt | nt | nt
Cc1cccc(CN2CCC(CNC(=O)Cn3ncc4c([nH]c5ccccc54)c3=O)CC2)c1 | i | i | i | i | i | nt | nt | nt | nt
Fc1ccccc1NC(=S)Nc1ccc(Br)cc1 | i | i | i | -6.07* | i | 71.0%* | i | i | i
O=C(COc1cccc(NC(=O)c2cccs2)c1)c1ccc(F)cc1 | i | i | i | -4.94* | i | i | i | i | i
Cc1nn(C)c(C)c1CNC(=O)c1nn2c(c1Cl)NC(c1cccs1)CC2C(F)(F)F (centres undefined) | i | i | i | -8.71* | i | i | i | i | i
Cc1ccc(N2CC(C)Cn3c2nc2c3c(=O)[nH]c(=O)n2C)cc1C (centres undefined) | i | i | i | i | i | nt | nt | nt | nt
Cc1ccc(C(=O)NCC(=O)OCC(=O)N(CC(C)C)c2c(N)n(Cc3ccccc3)c(=O)[nH]c2=O)cc1 | i | i | i | i | i | nt | nt | nt | nt
CCCCOc1ccc(NC(=O)CSc2cccc3cccnc23)cc1 | i | i | i | -6.71* | i | i | i | i | i
CCOC(=O)C1=C(O)/C(=C\c2sccc2C)N=C1C | i | i | i | -5.24* | i | i | i | i | i
Cc1ccccc1Cc1c(C)nc2ncnn2c1C | i | i | i | -7.77* | i | i | i | i | i
